Laboratory results published in ChEMBL document CHEMBL1129062, “6- and 7-substituted 2-[2'-(dimethylamino)ethyl]-1,2-dihydro-3H-dibenz[de,h] isoquinoline-1,3-diones: synthesis, nucleophilic displacements, antitumor activity, and quantitative structure-activity relationships” (J Med Chem, 1996).
pIC50: −log10 of the molar value.

Experiments:
[1] = An average for IC50 values in the two solid tumor cell lines and sensitive L1210 leukemia cell line.; format: functional, cell-based
[2] = system: B16; experiment: Compound was tested against sc B16 melanoma at % tumor growth inhibition(TGI) in mice at 4 mg/kg dosage.; format: functional; settings: Mus musculus, route subcutaneous, read-out: TGI
[3] = system: P388; experiment: Compounds was tested against P388 leukemia at % increase in life span (ILS) in mice at 4.5 mg/kg dosage.; format: functional; settings: Mus musculus
Outline: (§1)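 Male DBA/2J mice, 10 per group, inoculated ip on day 0 with 10^6 freshly harvested leukemia cells. Compound given ip in equal doses on days 1, 5 and 9; controls received saline ip on the same days. Highest dose set 10% below the acute LD10. %ILS = 100 × (treated − control)/control, using median life span per group; value reported at highest nontoxic dose.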

[4] = system: WiDr; experiment: Compound was tested against WiDr colon carcinoma (resistant) in the sulforhodamine B assay.; format: functional, cell-based; settings: Homo sapiens
Outline: (§2)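 Sulforhodamine B assay. Cells plated at 50 000/well; drug added on day 2 at 10^1–10^-5 μg/mL in half-log steps from DMSO stock diluted in PBS, final DMSO ≤0.1%. After 8-day exposure at 37 °C, cells fixed with TCA at 4 °C for 1 h and stained 30 min with 0.4% SRB. Dye solubilized in 10 mM Tris and OD read at 564 nm. Six wells per concentration; IC50 averaged.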

[5] = system: WiDr; experiment: Tested against WiDr colon (sensitive) in the sulforhodamine B assay.; format: functional, cell-based; settings: Homo sapiens; outline: as §2
[6] = system: Tumor cell line; experiment: An average for IC50 values in the two solid tumor cell lines.; format: functional, cell-based
[7] = organism: Rattus norvegicus; experiment: Cardiotoxicity by a neonatal rat heart myocyte assay; format: toxicity
Outline: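 Neonatal rat heart myocytes exposed to drug for 1 h. Read-out is the ATP/protein ratio relative to untreated control myocytes. IC50 is the 1-h concentration that reduces this ratio to 50% of control.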

[8] = system: L1210; experiment: Compound was tested against L1210 leukemia at % increase in life span (ILS) in mice at 5 mg/kg dosage.; format: functional; settings: Mus musculus; outline: as §1
[9] = system: MCF7; experiment: Tested against […] breast carcinoma (sensitive) cell line in the sulforhodamine B assay.; format: functional, cell-based; settings: Homo sapiens; outline: as §2
[10] = system: UACC-375; experiment: Inhibitory activity against […] cell line; format: functional, cell-based; settings: Homo sapiens
[11] = system: A549; experiment: Tested against A549 lung carcinoma in the sulforhodamine B assay.; format: functional, cell-based; settings: Homo sapiens; outline: as §2
[12] = system: MCF7; experiment: Tested against […] breast carcinoma (doxorubicin resistant) cell line in the sulforhodamine B assay.; format: functional, cell-based; settings: Homo sapiens; outline: as §2
[13] = system: WiDr; experiment: Tested against WiDr colon carcinoma (resistant) in the sulforhodamine B assay.; format: functional, cell-based; settings: Homo sapiens; outline: as §2
[14] = system: L1210; experiment: Inhibitory activity against resistant murine leukemia L1210 cell lines.; format: functional, cell-based; settings: Mus musculus
[15] = system: OVCAR-3; experiment: Inhibitory activity against OVCAR-3 cell line; format: functional, cell-based; settings: Homo sapiens
[16] = system: MCF7; experiment: Tested against […] breast carcinoma (mitoxantrone resistant)cell line in the sulforhodamine B assay.; format: functional, cell-based; settings: Homo sapiens; outline: as §2
[17] = system: L1210; experiment: Inhibitory activity against sensitive L1210 cell lines; format: functional, cell-based; settings: Mus musculus
[18] = Toxicity ratio determined by the quotient of IC50 values in the myocytes divided by the average value in the three tumor lines.; format: functional
Outline: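 Ratio is the myocyte cardiotoxicity IC50 (1-h exposure, ATP/protein ratio versus untreated myocytes) divided by the mean IC50 in sensitive L1210 and the two human tumor lines, measured with continuous exposure.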

[19] = system: A549; experiment: Compound was tested against A549 lung carcinoma cell line in the sulforhodamine B assay.; format: functional, cell-based; settings: Homo sapiens; outline: as §2
[20] = system: WiDr; experiment: Compound was tested against WiDr colon carcinoma (resistant)cell line in the sulforhodamine B assay.; format: functional, cell-based; settings: Homo sapiens; outline: as §2
[21] = system: WiDr; experiment: Compound was tested against WiDr colon (sensitive) cell line in the sulforhodamine B assay.; format: functional, cell-based; settings: Homo sapiens; outline: as §2
[22] = system: L1210; experiment: Compound was tested against L1210 leukemia at % increase in life span (ILS) in mice at 8 mg/kg dosage.; format: functional; settings: Mus musculus; outline: as §1
[23] = system: WiDr; experiment: Compound tested against WiDr colon carcinoma (resistant) in the sulforhodamine B assay.; format: functional, cell-based; settings: Homo sapiens; outline: as §2

| SMILES | pIC50 [1] | pIC50 [5] | pIC50 [6] | pIC50 [9] | pIC50 [10] | pIC50 [11] | pIC50 [12] | pIC50 [13] | pIC50 [14] | pIC50 [15] | pIC50 [17] | pIC50 [7] | pIC50 [16] | Toxicity ratio [18] | other results |
| --- | --- | --- | --- | --- | --- | --- | --- | --- | --- | --- | --- | --- | --- | --- | --- |
| COc1cccc2c1C(=O)c1c(O)c3c(c(O)c1C2=O)C[C@@](O)(C(=O)CO)C[C@@H]3O[C@H]1C[C@H](N)[C@H](O)[C@H](C)O1 [DOXORUBICIN] | 7.21 | 7.28 | 7.13 |  |  |  |  |  |  |  |  | 4.99 |  |  | inhibition in vivo at 4 mg/kg [2]: 120%; ILS at 4.5 mg/kg [3]: 113%; pIC50 [4]: 6.89; ILS at 5 mg/kg [8]: 210% |
| CN(C)CCN1C(=O)c2ccc(Cl)c3cc4ccccc4c(c23)C1=O | 7.11 |  | 7.11 | 7.60 | 7.41 |  | 6.92 |  | 7.19 | 6.94 | 7.11 | 5.39 | 7.30 | 53 | pIC50 [19]: 7.72; pIC50 [20]: 6.46; pIC50 [21]: 7.15 |
| CCSc1ccc2c3c(c4ccccc4cc13)C(=O)N(CCN(C)C)C2=O | 7.39 |  | 7.24 | 7.70 | 7.01 | 8.35 | 7.12 | 6.96 | 8.32 | 7.72 | 8.22 | 5.11 | 7.48 | 189 |  |
| COc1ccc2c3c(c4ccccc4cc13)C(=O)N(CCN(C)C)C2=O | 8.41 | 7.77 | 8.34 | 7.85 | 8.11 | 8.66 | 6.57 | 7.48 | 8.41 | 8.89 | 8.59 | 6.10 | 7.72 | 205 | ILS at 8 mg/kg [22]: 86% |
| COc1c2ccccc2c2c3c(cccc13)C(=O)N(CCN(C)C)C2=O | 6.87 | 6.74 | 6.84 | 6.82 | 6.81 | 7.04 | 6.74 | 6.59 | 6.96 | 6.89 | 6.93 | 4.58 | 6.57 | 194 |  |
| CN(C)CCN1C(=O)c2ccc(N(C)C)c3cc4ccccc4c(c23)C1=O | 6.68 | 7.05 | 6.52 | 7.17 | 7.00 | 7.64 | 6.89 | 6.89 | 7.02 | 6.30 | 7.64 |  | 7.10 | 223 | Activity [7]: 46600 |
| CCc1ccc2c3c(c4ccccc4cc13)C(=O)N(CCN(C)C)C2=O | 6.39 |  | 6.28 |  | 6.28 |  |  |  | 6.63 | 6.28 | 6.74 | 5.11 |  | 19 |  |
| CN(C)CCN1C(=O)c2ccc(O)c3cc4ccccc4c(c23)C1=O | 5.87 |  | 5.71 |  | 5.50 |  |  |  | 6.84 | 6.14 | 6.66 | < 4.62 |  | >18 |  |

More lines, main results first:

| pIC50 [1] | pIC50 [5] | pIC50 [6] | pIC50 [9] | pIC50 [10] | pIC50 [11] | pIC50 [12] | pIC50 [13] | pIC50 [14] | pIC50 [15] | pIC50 [17] | SMILES | pIC50 [7] | pIC50 [16] | Toxicity ratio [18] | other results |
| --- | --- | --- | --- | --- | --- | --- | --- | --- | --- | --- | --- | --- | --- | --- | --- |
| 6.81 | 6.77 | 6.70 | 7.64 | 6.65 | 7.25 | 6.70 | 7.48 | 7.30 | 6.76 | 7.20 | CCOc1c2ccccc2c2c3c(cccc13)C(=O)N(CCN(C)C)C2=O | 5.28 | 6.96 | 34 |  |
| 6.54 | 6.96 | 6.37 | 7.10 | 6.31 | 7.72 | 6.77 | 6.57 | 7.31 | 6.44 | 7.77 | CCCOc1ccc2c3c(c4ccccc4cc13)C(=O)N(CCN(C)C)C2=O | 5.11 | 6.96 | 27 |  |
| 8.01 | 7.92 | 7.85 | 8.00 | 7.70 | 8.38 | 7.92 | 7.19 | 9.28 | 8.06 | 9.43 | CSc1ccc2c3c(c4ccccc4cc13)C(=O)N(CCN(C)C)C2=O | 5.52 | 7.36 | 310 |  |
| 7.14 |  | 7.03 |  | 7.03 |  |  |  | 7.46 | 7.03 | 7.46 | CN(C)CCN1C(=O)c2ccc(S(C)(=O)=O)c3cc4ccccc4c(c23)C1=O | 5.64 |  | 32 |  |
| 6.20 |  | 6.15 |  | 6.33 |  |  |  | 6.23 | 6.02 | 6.33 | CN(C)CCN1C(=O)c2ccc(Cl)c3cc4c(Cl)cccc4c(c23)C1=O | < 4.63 |  | >37 |  |
| 6.04 |  | 5.87 |  | 5.67 |  |  |  | 7.57 | 6.27 | 7.39 | CNCCN1C(=O)c2ccc(OC)c3cc4ccccc4c(c23)C1=O | 5.09 |  | 8.9 |  |
| 7.97 | 7.74 | 7.85 | 7.70 | 7.82 | 8.15 | 7.15 |  | 8.17 | 7.92 | 8.27 | CN(C)CCN1C(=O)c2cccc3c(N)c4ccccc4c(c23)C1=O | 5.71 | 7.10 | 181 | pIC50 [23]: 7.00 |
